The values that follow come from ChEMBL document CHEMBL4130391, “Novel methyl indolinone-6-carboxylates containing an indole moiety as angiokinase inhibitors” (Eur J Med Chem, 2017).

Series [1] concerns the target Platelet-derived growth factor receptor beta (Homo sapiens, UniProt P09619). As to the kind of experiment: Inhibition of N-terminal GST tagged human PDGFRbeta (557 to 1106 end residues) cytoplasmic domain expressed in baculovirus expression system preincubated for 10 mins followed by fluorescein amidite-labelled peptide substrate addition measured after 1 hr by mobility shift assay. In a few lines:
(§1)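 Enzyme and compound were preincubated for 10 min at room temperature. FAM-labelled peptide plus ATP was then added and reacted 1 h at 28°C, stopped with EDTA buffer, and run in duplicate. Inhibition = (max − conversion)/(max − min) × 100.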

The test system of series [2] is A549. Kind of series: Antiproliferative activity against human A549 cells after 72 hrs by MTT assay. The class given is functional, cell-based. The settings on record: A549, 72 h. A general note: Tetrazolium dyes change colour on reduction, which living cells bring about.
In series [3] the test system is HT-29. Kind of series: Antiproliferative activity against human HT-29 cells after 72 hrs by MTT assay. The class given is functional, cell-based. Particulars: HT-29, 72 h.
Series [4] has as its system MCF7. Kind of series: Antiproliferative activity against human MCF7 cells after 72 hrs by MTT assay. Particulars: MCF7, 72 h. The class given is functional, cell-based.
Series [5] deals with T1, Vascular endothelial growth factor receptor 2 (Homo sapiens, UniProt P35968). Kind of series: Inhibition of N-terminal biotinylated DYKDDDDK tagged human VEGFR2 (790 to 1356 end residues) cytoplasmic domain expressed in baculovirus expression system preincubated for 10 mins followed by fluorescein amidite-labelled peptide substrate addition measured after 1 hr by mobility shift assay.
T1 sequence (P35968 whole entry, the tested form may be a part): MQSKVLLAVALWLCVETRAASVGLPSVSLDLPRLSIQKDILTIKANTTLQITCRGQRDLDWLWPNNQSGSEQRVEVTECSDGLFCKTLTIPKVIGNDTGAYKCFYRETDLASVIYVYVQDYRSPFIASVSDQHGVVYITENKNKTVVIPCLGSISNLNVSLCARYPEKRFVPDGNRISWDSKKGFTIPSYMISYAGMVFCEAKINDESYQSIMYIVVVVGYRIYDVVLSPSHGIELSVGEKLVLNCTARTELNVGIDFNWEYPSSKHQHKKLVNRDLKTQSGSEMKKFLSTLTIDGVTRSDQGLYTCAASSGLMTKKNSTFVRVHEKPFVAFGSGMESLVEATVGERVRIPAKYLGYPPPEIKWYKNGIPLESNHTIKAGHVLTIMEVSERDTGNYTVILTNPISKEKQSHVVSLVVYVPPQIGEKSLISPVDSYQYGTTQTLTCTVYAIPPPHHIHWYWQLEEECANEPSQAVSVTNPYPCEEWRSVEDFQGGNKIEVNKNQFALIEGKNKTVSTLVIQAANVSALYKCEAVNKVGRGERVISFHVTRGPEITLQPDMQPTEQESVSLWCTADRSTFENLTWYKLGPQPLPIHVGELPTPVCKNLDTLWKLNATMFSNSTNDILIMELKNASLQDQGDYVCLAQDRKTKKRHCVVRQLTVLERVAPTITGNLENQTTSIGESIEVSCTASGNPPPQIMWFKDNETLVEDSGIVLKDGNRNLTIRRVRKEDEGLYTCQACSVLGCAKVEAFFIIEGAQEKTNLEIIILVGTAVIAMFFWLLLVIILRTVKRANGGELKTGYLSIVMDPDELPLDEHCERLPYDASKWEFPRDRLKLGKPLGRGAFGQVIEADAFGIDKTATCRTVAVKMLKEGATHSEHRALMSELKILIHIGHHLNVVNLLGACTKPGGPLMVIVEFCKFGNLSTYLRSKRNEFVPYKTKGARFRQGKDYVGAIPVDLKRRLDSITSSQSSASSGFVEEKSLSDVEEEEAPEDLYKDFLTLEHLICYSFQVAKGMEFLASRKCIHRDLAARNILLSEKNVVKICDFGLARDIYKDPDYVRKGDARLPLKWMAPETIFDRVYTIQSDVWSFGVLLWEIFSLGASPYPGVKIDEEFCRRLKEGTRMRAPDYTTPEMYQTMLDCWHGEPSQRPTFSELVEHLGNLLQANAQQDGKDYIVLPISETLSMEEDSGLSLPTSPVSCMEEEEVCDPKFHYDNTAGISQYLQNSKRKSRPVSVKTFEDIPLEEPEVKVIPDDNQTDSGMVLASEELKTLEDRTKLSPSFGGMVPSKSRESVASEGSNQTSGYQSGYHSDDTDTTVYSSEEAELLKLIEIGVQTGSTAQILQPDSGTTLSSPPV

Series [6] deals with HT-29. Kind of series: Induction of apoptosis in human HT-29 cells assessed as late apoptotic cells at 1 uM measured after 48 hrs by Annexin-V-FITC/propidium iodide staining based flow cytometry (reference value: 10.60 %). It counts as functional. On the technique in general: A flow cytometer gives signals particle by particle.
The test system of series [7] is HUVEC. Kind of series: Induction of apoptosis in HUVEC assessed as early apoptotic cells at 1 uM measured after 48 hrs by Annexin-V-FITC/propidium iodide staining based flow cytometry (reference value: 1.78 %). The class given is functional, Homo sapiens.
Series [8] deals with HT-29. Kind of series: Induction of apoptosis in human HT-29 cells assessed as early apoptotic cells at 3 uM measured after 48 hrs by Annexin-V-FITC/propidium iodide staining based flow cytometry (reference value: 0.99 %). The class given is functional.
Series [9] has as its system HT-29. As to the kind of experiment: Induction of apoptosis in human HT-29 cells assessed as late apoptotic cells at 3 uM measured after 48 hrs by Annexin-V-FITC/propidium iodide staining based flow cytometry (reference value: 10.60 %). The class given is functional.
Series [10] concerns MCF7. Kind of series: Induction of apoptosis in human MCF7 cells assessed as late apoptotic cells at 1 uM measured after 48 hrs by Annexin-V-FITC/propidium iodide staining based flow cytometry (reference value: 13.68 %). The class given is functional.
Series [11] has as its system MCF7. As to the kind of experiment: Induction of apoptosis in human MCF7 cells assessed as late apoptotic cells at 0.3 uM measured after 48 hrs by Annexin-V-FITC/propidium iodide staining based flow cytometry (reference value: 13.68 %). It counts as functional.
In series [12] the test system is HT-29. As to the kind of experiment: Induction of apoptosis in human HT-29 cells assessed as early apoptotic cells at 1 uM measured after 48 hrs by Annexin-V-FITC/propidium iodide staining based flow cytometry (reference value: 0.99 %). It counts as functional.
In series [13] the test system is HUVEC. Kind of series: Induction of apoptosis in HUVEC measured after 48 hrs by Annexin-V-FITC/propidium iodide staining based flow cytometry. Particulars: Homo sapiens. It counts as functional, cell-based.
Series [14] has as its system HEK-293T. As to the kind of experiment: Cytotoxicity against HEK293T cells assessed as reduction in cell viability at 10 uM after 72 hrs by MTT assay. The class given is cell-based. The settings on record: human. In a few lines: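 HEK293T cells, about 4 × 10^3 per well, were grown in MEM with 10% FBS at 37°C in 5% CO2 for 24 h. Cells were then exposed to compound for 72 h. MTT was added at 5 µg/mL final for 4 h at 37°C and the formazan dissolved in DMSO. Absorbance was read at 492 nm with 630 nm as reference.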

Series [15] deals with HUVEC. Kind of series: Induction of apoptosis in HUVEC assessed as late apoptotic cells at 0.3 uM measured after 48 hrs by Annexin-V-FITC/propidium iodide staining based flow cytometry (reference value: 5.79 %). It counts as functional, Homo sapiens.
The test system of series [16] is HUVEC. As to the kind of experiment: Induction of apoptosis in HUVEC assessed as early apoptotic cells at 3 uM measured after 48 hrs by Annexin-V-FITC/propidium iodide staining based flow cytometry (reference value: 1.78 %). The class given is functional, Homo sapiens.
The test system of series [17] is MCF7. As to the kind of experiment: Induction of apoptosis in human MCF7 cells assessed as early apoptotic cells at 1 uM measured after 48 hrs by Annexin-V-FITC/propidium iodide staining based flow cytometry (reference value: 1.32 %). The class given is functional.
For series [18], the system named is MCF7. As to the kind of experiment: Induction of apoptosis in human MCF7 cells assessed as early apoptotic cells at 0.3 uM measured after 48 hrs by Annexin-V-FITC/propidium iodide staining based flow cytometry (reference value: 1.32 %). The class given is functional.
For series [19], the system named is HT-29. Kind of series: Induction of apoptosis in human HT-29 cells assessed as early apoptotic cells at 0.3 uM measured after 48 hrs by Annexin-V-FITC/propidium iodide staining based flow cytometry (reference value: 0.99 %). It counts as functional.
The subject of series [20] is HUVEC. As to the kind of experiment: Induction of apoptosis in HUVEC assessed as late apoptotic cells at 3 uM measured after 48 hrs by Annexin-V-FITC/propidium iodide staining based flow cytometry (reference value: 5.79 %). The class given is functional, Homo sapiens.
Series [21] has as its system MCF7. As to the kind of experiment: Induction of apoptosis in human MCF7 cells assessed as late apoptotic cells at 3 uM measured after 48 hrs by Annexin-V-FITC/propidium iodide staining based flow cytometry (reference value: 13.68 %). It counts as functional.
In series [22] the target is Fibroblast growth factor receptor 1 (Homo sapiens, UniProt P11362). Kind of series: Inhibition of N-terminal GST tagged human FGFR1 (398 to 822 end residues) cytoplasmic domain expressed in baculovirus expression system preincubated for 10 mins followed by fluorescein amidite-labelled peptide substrate addition measured after 1 hr by mobility shift assay.
Fibroblast growth factor receptor 1, sequence (P11362 whole entry, the tested form may be a part): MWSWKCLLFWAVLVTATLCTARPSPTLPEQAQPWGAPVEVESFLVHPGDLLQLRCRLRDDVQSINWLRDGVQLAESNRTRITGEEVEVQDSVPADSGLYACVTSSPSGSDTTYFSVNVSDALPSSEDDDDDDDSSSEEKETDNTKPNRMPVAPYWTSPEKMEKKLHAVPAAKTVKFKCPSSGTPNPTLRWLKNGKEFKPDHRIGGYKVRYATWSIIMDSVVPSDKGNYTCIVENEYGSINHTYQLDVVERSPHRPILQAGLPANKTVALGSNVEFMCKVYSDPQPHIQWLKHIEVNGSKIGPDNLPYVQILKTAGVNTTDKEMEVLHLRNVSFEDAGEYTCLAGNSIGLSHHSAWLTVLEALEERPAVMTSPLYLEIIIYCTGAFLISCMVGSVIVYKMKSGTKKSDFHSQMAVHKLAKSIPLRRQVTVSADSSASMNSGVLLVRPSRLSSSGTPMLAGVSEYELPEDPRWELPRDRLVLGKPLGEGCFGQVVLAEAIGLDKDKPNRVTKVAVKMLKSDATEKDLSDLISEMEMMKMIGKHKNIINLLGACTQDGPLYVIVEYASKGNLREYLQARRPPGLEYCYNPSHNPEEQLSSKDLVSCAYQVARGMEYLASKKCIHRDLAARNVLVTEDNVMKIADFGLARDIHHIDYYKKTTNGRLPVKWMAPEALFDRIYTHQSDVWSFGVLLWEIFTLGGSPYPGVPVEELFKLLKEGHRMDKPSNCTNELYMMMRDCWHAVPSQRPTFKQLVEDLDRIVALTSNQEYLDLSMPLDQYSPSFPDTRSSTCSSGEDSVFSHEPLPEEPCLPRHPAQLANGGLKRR
In series [23] the test system is HUVEC. Kind of series: Induction of apoptosis in HUVEC assessed as late apoptotic cells at 1 uM measured after 48 hrs by Annexin-V-FITC/propidium iodide staining based flow cytometry (reference value: 5.79 %). The class given is functional, Homo sapiens.
The subject of series [24] is HT-29. Kind of series: Induction of apoptosis in human HT-29 cells assessed as late apoptotic cells at 0.3 uM measured after 48 hrs by Annexin-V-FITC/propidium iodide staining based flow cytometry (reference value: 10.60 %). The class given is functional.
Series [25] deals with MCF7. Kind of series: Induction of apoptosis in human MCF7 cells assessed as early apoptotic cells at 3 uM measured after 48 hrs by Annexin-V-FITC/propidium iodide staining based flow cytometry (reference value: 1.32 %). The class given is functional.
In series [26] the test system is HUVEC. Kind of series: Induction of apoptosis in HUVEC assessed as early apoptotic cells at 0.3 uM measured after 48 hrs by Annexin-V-FITC/propidium iodide staining based flow cytometry (reference value: 1.78 %). It counts as functional, Homo sapiens.
Series [27] addresses T1, Vascular endothelial growth factor receptor 2. Kind of series: Inhibition of N-terminal biotinylated DYKDDDDK tagged human VEGFR2 (790 to 1356 end residues) cytoplasmic domain expressed in baculovirus expression system at 1 uM preincubated for 10 mins followed by fluorescein amidite-labelled peptide substrate addition measured after 1 hr by mobility shift assay relative to control. In a few lines:
as §1

Platelet-derived growth factor receptor beta, sequence (P09619 whole entry, the tested form may be a part): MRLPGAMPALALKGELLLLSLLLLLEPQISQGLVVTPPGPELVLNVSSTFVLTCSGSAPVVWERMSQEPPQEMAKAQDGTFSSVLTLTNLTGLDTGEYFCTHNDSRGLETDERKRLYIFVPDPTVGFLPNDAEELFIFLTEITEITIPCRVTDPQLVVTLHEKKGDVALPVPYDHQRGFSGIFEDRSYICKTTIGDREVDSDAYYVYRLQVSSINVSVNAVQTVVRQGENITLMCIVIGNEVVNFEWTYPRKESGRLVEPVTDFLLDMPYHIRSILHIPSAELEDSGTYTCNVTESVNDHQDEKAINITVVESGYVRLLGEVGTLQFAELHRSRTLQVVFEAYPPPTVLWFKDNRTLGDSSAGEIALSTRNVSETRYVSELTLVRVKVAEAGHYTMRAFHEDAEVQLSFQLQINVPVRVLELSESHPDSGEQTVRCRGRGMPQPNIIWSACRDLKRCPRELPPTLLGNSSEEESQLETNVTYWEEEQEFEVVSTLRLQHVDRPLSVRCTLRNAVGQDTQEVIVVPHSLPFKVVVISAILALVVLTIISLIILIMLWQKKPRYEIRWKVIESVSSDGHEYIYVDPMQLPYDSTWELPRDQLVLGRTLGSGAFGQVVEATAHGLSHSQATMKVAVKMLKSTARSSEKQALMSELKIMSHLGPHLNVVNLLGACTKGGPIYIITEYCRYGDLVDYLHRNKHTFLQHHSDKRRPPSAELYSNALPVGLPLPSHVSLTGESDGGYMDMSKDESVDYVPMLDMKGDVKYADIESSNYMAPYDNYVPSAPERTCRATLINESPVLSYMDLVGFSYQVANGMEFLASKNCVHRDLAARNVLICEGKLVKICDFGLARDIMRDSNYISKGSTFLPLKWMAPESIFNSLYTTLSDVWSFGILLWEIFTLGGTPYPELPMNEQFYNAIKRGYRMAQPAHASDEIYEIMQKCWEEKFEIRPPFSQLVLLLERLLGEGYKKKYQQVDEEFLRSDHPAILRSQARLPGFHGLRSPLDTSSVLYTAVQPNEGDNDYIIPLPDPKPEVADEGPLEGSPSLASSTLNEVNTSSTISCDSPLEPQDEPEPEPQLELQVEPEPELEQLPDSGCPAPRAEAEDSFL

Usually IC50 stands for the point on the concentration scale where inhibition reaches its midpoint. As for `COC(=O)c1ccc2c(c1)NC(=O)/C2=C(\Nc1ccc2c(c1)c(CN(C)C)cn2C(C)C)c1ccccc1`, the half-inhibitory concentration (IC50) was 0.0492 µM in series [1], 4.32 µM in series [2], 0.25 µM in series [3] and 5.67 µM in series [4].
Take `COC(=O)c1ccc2c(c1)NC(=O)/C2=C(\Nc1ccc2[nH]c(C(=O)N(C)C)cc2c1)c1ccccc1`: the IC50 is above 100 µM in series [2], above 100 µM in [3] and above 1 µM in [5].
As for `COC(=O)c1ccc2c(c1)NC(=O)/C2=C(\Nc1ccc2[nH]c(C(=O)N3CCN(C)CC3)cc2c1)c1ccccc1`, the Activity in series [6] is recorded as 74.82%; in [7] it was 3.97%; in series [8], 0.05%; in series [9], 98.81%; in series [10], 34.43%; in series [11], 18.25%. The Activity in series [12] was 0.44%; in series [13] it was “Dose-dependent effect”; in series [14], “Non-Toxic”; in [15], 17.62%; in [16], 1.51%; in series [17], 0.65%. In addition, the Activity in series [18] stood at 1.27%; in series [19] it was 2.31%; in [20] it was 93.77%; in [21] it was 94.04%; in [23], 77.6%; in series [24], 14.15%. Moreover, the Activity in [25] is 0.28%; in [26] it was 5.68%. The IC50 stood at 0.022 µM in series [1]; 2.99 µM in series [2]; 1.17 µM in [3]; 1.56 µM in [4]; 1.51 µM in series [22].
Consider `COC(=O)c1ccc2c(c1)NC(=O)/C2=C(\Nc1ccc2[nH]c(CN3CCN(C)CC3)cc2c1)c1ccccc1`, for which the IC50 in series [1] came out at 0.0927 µM; in series [2], 39.1 µM; in series [3], 0.32 µM; in series [4], 3.27 µM.
`COC(=O)c1ccc2c(c1)NC(=O)/C2=C(\Nc1ccc2c(c1)nc(CN(C)C)n2C)c1ccccc1`: the IC50 in series [1] was 0.0455 µM; in series [2], above 100 µM; in [3], 89.9 µM; in series [4] it was above 100 µM.
For `COC(=O)c1ccc2c(c1)NC(=O)/C2=C(\Nc1ccc2c(c1)nc(CN1CCN(C)CC1)n2C)c1ccccc1`, the IC50 is 0.061 µM in series [1], 40.5 µM in [2], 0.7 µM in [3] and 22.5 µM in series [4].
Regarding `CCn1c(C(=O)N2CCN(C)CC2)cc2cc(N/C(=C3\C(=O)Nc4cc(C(=O)OC)ccc43)c3ccccc3)ccc21`, the values for the IC50 in series [1], in series [2] and in series [3] were 0.039 µM, 11.9 µM and 2.19 µM, respectively.
A word on the inhibition: it is the drop in the measured response relative to a control, in per cent. Consider `COC(=O)c1ccc2c(c1)NC(=O)/C2=C(\Nc1ccc2nc(CN3CCN(C)CC3)oc2c1)c1ccccc1`, for which the inhibition in [27] was 79%. In addition, the figures for the IC50 in [1] and in series [2] were 0.116 µM and above 100 µM, respectively.
Regarding `COC(=O)c1ccc2c(c1)NC(=O)/C2=C(\Nc1ccc2[nH]cc(CN(C)C)c2c1)c1ccccc1`, the IC50 is 0.0607 µM in [1]; 2.27 µM in [2]; 0.13 µM in [3]; 3.94 µM in [4]; above 1 µM in [5].
Turning to `COC(=O)c1ccc2c(c1)NC(=O)/C2=C(\Nc1ccc2[nH]cc(CN3CCOCC3)c2c1)c1ccccc1`, the IC50 in series [1] was found to be 0.242 µM.
Turning to `COC(=O)c1ccc2c(c1)NC(=O)/C2=C(\Nc1ccc2[nH]cc(CN3CCN(C)CC3)c2c1)c1ccccc1`, the inhibition in series [27] worked out at 59%. Also, the IC50 is 0.135 µM in series [1] and 7.4 µM in [2].
For `COC(=O)c1ccc2c(c1)NC(=O)/C2=C(\Nc1ccc2nc(CN(C)C)oc2c1)c1ccccc1`, the IC50 is above 0.5 µM in series [1], above 100 µM in series [2] and above 1 µM in series [5].
With `COC(=O)c1ccc2c(c1)NC(=O)/C2=C(\Nc1ccc2[nH]c(CN(C)C)cc2c1)c1ccccc1`, the half-maximal inhibitory concentration (IC50) in series [2] turned out to be 16.4 µM; in [3] it was 0.98 µM; in [4], 2.32 µM.
Turning to `CCn1cc(CN(C)C)c2cc(N/C(=C3\C(=O)Nc4cc(C(=O)OC)ccc43)c3ccccc3)ccc21`, the IC50 in [1] was 0.0343 µM; in [2] it was 7.63 µM; in series [3] it was 6.79 µM; in series [4], 5.53 µM.
For the compound `COC(=O)c1ccc2c(c1)NC(=O)/C2=C(\Nc1ccc2c(c1)cc(C(=O)N1CCN(C)CC1)n2C)c1ccccc1`, the IC50 in [1] is 0.0442 µM; in series [2], 75.2 µM; in series [3], 1.1 µM.
For the compound `COC(=O)c1ccc2c(c1)NC(=O)/C2=C(\Nc1ccc2c(c1)c(CN1CCN(C)CC1)cn2C)c1ccccc1`, the IC50 in [1] is 0.0917 µM; in series [2] it was 6.15 µM; in series [3] it was 0.87 µM; in [4], 4.01 µM; in series [5] it was above 1 µM.
For the compound `COC(=O)c1ccc2c(c1)NC(=O)/C2=C(\Nc1ccc(N(C)C(=O)CN2CCN(C)CC2)cc1)c1ccccc1` [NINTEDANIB], the IC50 in [2] was found to be 22.6 µM; in series [3], 0.83 µM; in [4], 8.28 µM.
Turning to `COC(=O)c1ccc2c(c1)NC(=O)/C2=C(\Nc1ccc2c(c1)c(CN(C)C)cn2C)c1ccccc1`, the IC50 in series [1] worked out at 0.0646 µM; in series [2] it was 6.01 µM; in [3] it was 0.46 µM; in [4] it was 2.28 µM.
